Test results reported in ChEMBL document CHEMBL1128681, “Studies on the monoamine oxidase (MAO)-catalyzed oxidation of phenyl-substituted 1-methyl-4-phenoxy-1,2,3,6-tetrahydropyridine derivatives: factors contributing to MAO-A and MAO-B selectivity” (J Med Chem, 1995).

How the values were obtained:
[1] = substrate: CN1CC=C(Cc2ccccc2)CC1; test: (§1) Michaelis-Menten constant for Monoamine oxidase B catalyzed oxidation (KM).; parameters: species or system Bos taurus
Summary of the method: (§2)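 MAO-B at 0.08 μM final; activity was calibrated with MPTP at 30 °C and the preparation was stored at –15 °C. Substrate range 100–2000 μM in 100 mM sodium phosphate pH 7.4, with spectrophotometric initial oxidation rates. KM and kcat derived from double-reciprocal plots, and kcat/KM calculated from them.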

[2] = substrate: CN1CC=C(Oc2ccc(Cl)cc2)CC1; test: as §1; parameters: species or system Bos taurus; summary of the method: as §2
[3] = substrate: CN1CC=C(Oc2ccc([N+](=O)[O-])cc2)CC1; test: as §1; parameters: species or system Bos taurus; summary of the method: as §2
[4] = substrate: CN1CC=C(Oc2cccc(-c3ccccc3)c2)CC1; test: as §1; parameters: species or system Bos taurus; summary of the method: as §2
[5] = substrate: CN1CC=C(Oc2cccc(Cl)c2)CC1; test: as §1; parameters: species or system Bos taurus; summary of the method: as §2
[6] = substrate: CN1CC=C(Oc2cccc([N+](=O)[O-])c2)CC1; test: as §1; parameters: species or system Bos taurus; summary of the method: as §2
[7] = substrate: CN1CC=C(Oc2ccccc2-c2ccccc2)CC1; test: as §1; parameters: species or system Bos taurus; summary of the method: as §2
[8] = substrate: CN1CC=C(Oc2ccccc2Cl)CC1; test: as §1; parameters: species or system Bos taurus; summary of the method: as §2
[9] = substrate: CN1CC=C(Oc2ccccc2[N+](=O)[O-])CC1; test: as §1; parameters: species or system Bos taurus; summary of the method: as §2
[10] = substrate: COc1ccc(OC2=CCN(C)CC2)cc1; test: as §1; parameters: species or system Bos taurus; summary of the method: as §2
[11] = substrate: COc1cccc(OC2=CCN(C)CC2)c1; test: as §1; parameters: species or system Bos taurus; summary of the method: as §2
[12] = substrate: COc1ccccc1OC1=CCN(C)CC1; test: as §1; parameters: species or system Bos taurus; summary of the method: as §2
[13] = substrate: Cc1ccc(OC2=CCN(C)CC2)cc1; test: as §1; parameters: species or system Bos taurus; summary of the method: as §2
[14] = substrate: Cc1cccc(OC2=CCN(C)CC2)c1; test: as §1; parameters: species or system Bos taurus; summary of the method: as §2
[15] = substrate: Cc1ccccc1OC1=CCN(C)CC1; test: as §1; parameters: species or system Bos taurus; summary of the method: as §2
[16] = substrate: CN1CC=C(Cc2ccccc2)CC1; test: (§3) Michaelis-Menten constant for Monoamine oxidase A-catalyzed oxidation (KM).
Summary of the method: (§4)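 MAO-A at 0.16 μM final, raised to 0.32 μM for one slowly oxidized substrate. The MAO-A preparation was diluted with 3 volumes of phosphate buffer just before use, and its activity was re-checked bimonthly with kynuramine at 30 °C. Substrates at 100–2000 μM in 100 mM sodium phosphate pH 7.4; initial rates by spectrophotometry. kcat and KM from double-reciprocal plots; kcat/KM as their ratio.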

[17] = substrate: CN1CC=C(Oc2ccc(Cl)cc2)CC1; test: as §3; summary of the method: as §4
[18] = substrate: CN1CC=C(Oc2ccc([N+](=O)[O-])cc2)CC1; test: as §3; summary of the method: as §4
[19] = substrate: CN1CC=C(Oc2cccc(-c3ccccc3)c2)CC1; test: as §3; summary of the method: as §4
[20] = substrate: CN1CC=C(Oc2cccc(Cl)c2)CC1; test: as §3; summary of the method: as §4
[21] = substrate: CN1CC=C(Oc2cccc([N+](=O)[O-])c2)CC1; test: as §3; summary of the method: as §4
[22] = substrate: CN1CC=C(Oc2ccccc2-c2ccccc2)CC1; test: as §3; summary of the method: as §4
[23] = substrate: CN1CC=C(Oc2ccccc2Cl)CC1; test: as §3; summary of the method: as §4
[24] = substrate: CN1CC=C(Oc2ccccc2[N+](=O)[O-])CC1; test: as §3; summary of the method: as §4
[25] = substrate: COc1ccc(OC2=CCN(C)CC2)cc1; test: as §3; summary of the method: as §4
[26] = substrate: COc1cccc(OC2=CCN(C)CC2)c1; test: as §3; summary of the method: as §4
[27] = substrate: COc1ccccc1OC1=CCN(C)CC1; test: as §3; summary of the method: as §4
[28] = substrate: Cc1ccc(OC2=CCN(C)CC2)cc1; test: as §3; summary of the method: as §4
[29] = substrate: Cc1cccc(OC2=CCN(C)CC2)c1; test: as §3; summary of the method: as §4
[30] = substrate: Cc1ccccc1OC1=CCN(C)CC1; test: as §3; summary of the method: as §4

B1: Amine oxidase [flavin-containing] B (Bos taurus) (protein)
chain: MSSKCDVVVVGGGISGMAAAKLLHDSGLNVIVLEARDRVGGRTYTLRNQKVKYVDLGGSYVGPTQNHILRLSKELGLETYKVNEVERLIHHTKGKSYPFRGSFPSVWNPITYLDHNNLWRTMDDMGREIPSDAPWKAPLAEQWDLMTMKELLDKICWTESSKQLAILFVNLCVTAEIHEVSALWFLWYVKQCGGTTRIFSTSNGGQERKFVGGSGQVSERIMDLLGDRVKLERPVIHIDQTGENVLVETLNHELYEAKYVISAVPPVLGMKIHFNPPLPMMRNQLITRVPLGSVIKSIVYYKEPFWRNMDYCGSMIIEGEEAPVAYALDDTKPDGSYPAIIGFILAHKARKLARLTKEERLKKLCDLYAKVLGSQEALHPVHYEEKNWCEEQYSGGCYTSYFPPGIMTQYGRVLRQPVGRIYFAGTETATHWSGYMEGAVEAGERAAREILHAMGKIPEDEIWLPEPESVDVPAKPITTTFLQRHLPSVPGLLKLIGLTTIFSATALGFLAHKRGLLVRI
Work on B1 yielded a Km [1] of 180 µM, a kcat [1] of 10.7 s⁻¹ and a kcat/Km [1] of 59700 M⁻¹ s⁻¹. The Km [2] was 254 µM, the kcat [2] was 5.93 s⁻¹ and the kcat/Km [2] was 23400 M⁻¹ s⁻¹. It also gave a Km [3] of 443 µM, a kcat [3] of 1.4 s⁻¹ and a kcat/Km [3] of 3180 M⁻¹ s⁻¹. For the same protein, the Km [4] was 346 µM, the kcat [4] was 3.67 s⁻¹ and the kcat/Km [4] was 10600 M⁻¹ s⁻¹. It also gave a Km [5] of 308 µM, a kcat [5] of 3.73 s⁻¹ and a kcat/Km [5] of 12200 M⁻¹ s⁻¹. The Km [6] was 105 µM, the kcat [6] was 2.47 s⁻¹ and the kcat/Km [6] was 23500 M⁻¹ s⁻¹. The Km [7] was 691 µM, the kcat [7] was 1.52 s⁻¹ and the kcat/Km [7] was 2200 M⁻¹ s⁻¹. The Km [8] was 220 µM, the kcat [8] was 3.02 s⁻¹ and the kcat/Km [8] was 13700 M⁻¹ s⁻¹. For the same protein, the Km [9] was 86 µM, the kcat [9] was 1.13 s⁻¹ and the kcat/Km [9] was 13100 M⁻¹ s⁻¹. For the same protein, the Km [10] was 474 µM, the kcat [10] was 5.9 s⁻¹ and the kcat/Km [10] was 12400 M⁻¹ s⁻¹. The Km [11] was 337 µM, the kcat [11] was 4.05 s⁻¹ and the kcat/Km [11] was 12000 M⁻¹ s⁻¹. For the same protein, the Km [12] was 313 µM, the kcat [12] was 5.7 s⁻¹ and the kcat/Km [12] was 12400 M⁻¹ s⁻¹. It also gave a Km [13] of 106 µM, a kcat [13] of 3.57 s⁻¹ and a kcat/Km [13] of 33600 M⁻¹ s⁻¹. For the same protein, the Km [14] was 116 µM, the kcat [14] was 3.37 s⁻¹ and the kcat/Km [14] was 29100 M⁻¹ s⁻¹. The Km [15] was 98 µM, the kcat [15] was 2.92 s⁻¹ and the kcat/Km [15] was 29700 M⁻¹ s⁻¹.

B2: Amine oxidase [flavin-containing] A (Homo sapiens) (protein)
chain: MENQEKASIAGHMFDVVVIGGGISGLSAAKLLTEYGVSVLVLEARDRVGGRTYTIRNEHVDYVDVGGAYVGPTQNRILRLSKELGIETYKVNVSERLVQYVKGKTYPFRGAFPPVWNPIAYLDYNNLWRTIDNMGKEIPTDAPWEAQHADKWDKMTMKELIDKICWTKTARRFAYLFVNINVTSEPHEVSALWFLWYVKQCGGTTRIFSVTNGGQERKFVGGSGQVSERIMDLLGDQVKLNHPVTHVDQSSDNIIIETLNHEHYECKYVINAIPPTLTAKIHFRPELPAERNQLIQRLPMGAVIKCMMYYKEAFWKKKDYCGCMIIEDEDAPISITLDDTKPDGSLPAIMGFILARKADRLAKLHKEIRKKKICELYAKVLGSQEALHPVHYEEKNWCEEQYSGGCYTAYFPPGIMTQYGRVIRQPVGRIFFAGTETATKWSGYMEGAVEAGERAAREVLNGLGKVTEKDIWVQEPESKDVPAVEITHTFWERNLPSVSGLLKIIGFSTSVTALGFVLYKYKLLPRS
B2 showed a Km [16] of 103 µM, a kcat [16] of 0.467 s⁻¹ and a kcat/Km [16] of 4600 M⁻¹ s⁻¹. For the same protein, the Km [17] was 63 µM, the kcat [17] was 3.15 s⁻¹ and the kcat/Km [17] was 50100 M⁻¹ s⁻¹. The Km [18] was 169 µM, the kcat [18] was 1.37 s⁻¹ and the kcat/Km [18] was 8050 M⁻¹ s⁻¹. The Km [19] was 232 µM, the kcat [19] was 21.5 s⁻¹ and the kcat/Km [19] was 92800 M⁻¹ s⁻¹. It also gave a Km [20] of 82 µM, a kcat [20] of 5.97 s⁻¹ and a kcat/Km [20] of 72800 M⁻¹ s⁻¹. For the same protein, the Km [21] was 174 µM, the kcat [21] was 4.95 s⁻¹ and the kcat/Km [21] was 28500 M⁻¹ s⁻¹. For the same protein, the Km [22] was 426 µM, the kcat [22] was 4.08 s⁻¹ and the kcat/Km [22] was 9580 M⁻¹ s⁻¹. It also gave a Km [23] of 83 µM, a kcat [23] of 3.4 s⁻¹ and a kcat/Km [23] of 41000 M⁻¹ s⁻¹. The Km [24] was 306 µM, the kcat [24] was 6.83 s⁻¹ and the kcat/Km [24] was 22300 M⁻¹ s⁻¹. The Km [25] was 47 µM, the kcat [25] was 1.22 s⁻¹ and the kcat/Km [25] was 25800 M⁻¹ s⁻¹. It also gave a Km [26] of 176 µM, a kcat [26] of 8.2 s⁻¹ and a kcat/Km [26] of 46600 M⁻¹ s⁻¹. For the same protein, the Km [27] was 75 µM, the kcat [27] was 0.95 s⁻¹ and the kcat/Km [27] was 12700 M⁻¹ s⁻¹. The Km [28] was 129 µM, the kcat [28] was 1.3 s⁻¹ and the kcat/Km [28] was 10000 M⁻¹ s⁻¹. The Km [29] was 212 µM, the kcat [29] was 7.18 s⁻¹ and the kcat/Km [29] was 33900 M⁻¹ s⁻¹. For the same protein, the Km [30] was 108 µM, the kcat [30] was 4.5 s⁻¹ and the kcat/Km [30] was 41700 M⁻¹ s⁻¹.
